In paper PMC7839861 (Journal for Immunotherapy of Cancer, 2021):

Tested on: MC38 tumors
Assay: Transcriptional
Assay type: in vivo, mouse
Settings: 2 mg/kg ip Q3D x3
How it was run: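 hCD137 C57BL/6J mice bearing sc MC38 tumors (1 x 10^6 cells) were randomized at about 240 mm3. Groups received vehicle, 15 mg/kg test compound or 15 mg/kg enantiomeric non-binding control iv, or 2 mg/kg anti-CD137 agonist antibody ip, Q3D for 3 doses. Tumors were harvested 1 hr after the last dose. RNA (100 ng/tumor) was profiled on the nCounter mouse PanCancer IO 360 panel, and FFPE sections were stained for mouse CD8 with HRP detection.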

B1: anti-CD137 agonist antibody: anti-CD137 agonist antibody, a commercially available urelumab analog (antibody, V domains shown)
VH: QVQLQQWGAGLLKPSETLSLTCAVYGGSFSGYYWSWIRQSPEKGLEWIGEINHGGYVTYNPSLESRVTISVDTSKNQFSLKLSSVTAADTAVYYCARDYGPGNYDWYFDLWGRGTLVTVSS
VL: EIVLTQSPATLSLSPGERATLSCRASQSVSSYLAWYQQKPGQAPRLLIYDASNRATGIPARFSGSGSGTDFTLTISSLEPEDFAVYYCQQRSNWPPALTFGGGTKVEIK
T cell infiltration of tumors, histological analysis (CD8 IHC): notably increased
